Ecoli rRNA inh: inhibitors of bacterial rRNA selective over humanized ribosomes; E. coli WT GFP vs humanized-ribosome RFP mutants, fluorescence, 24 h; hits give low values; DMSO median 0, no signal -100; GFP signal change (wild-type ribosome), % (concentration not given with the values); 350,000 tested, 1.6% active; AID 720706;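 active = significant combined selectivity score with lowered wild-type GFP, culture density cut under 30%, mutant RFP and density less affected; inactive = any of these conditions unmet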
FGF22 binding: binders of recombinant human FGF22 by thermal shift; SYPRO orange fluorescence; percent of sucrose octasulfate shift, DMSO zero; activity (Tm shift, normalised), % at 9.99 µM; 340,000 tested, 1.5% active; AID 651658;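 active = mean Tm shift, scaled 0 neutral to 100 positive control, at about 1.3% or above, every replicate too, limit read from the data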
ERAP1 inh: ERAP1 (human) enzyme inhibition | Q9NZ08 | recombinant ERAP1, Leu-AMC fluorescence, 60 min | inhibition, % at 10.7 µM | 340,000 tested, 0.15% active | AID 652197;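 active = mean replicate inhibition of at least 30%, or all replicates individually reaching that 30% level; inactive = mean below 30% and not every replicate reaching it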;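 also: 0% = neutral control wells and 100% = L-leucinethiol positive control wells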
Target sequence (Q9NZ08 whole entry, looked up): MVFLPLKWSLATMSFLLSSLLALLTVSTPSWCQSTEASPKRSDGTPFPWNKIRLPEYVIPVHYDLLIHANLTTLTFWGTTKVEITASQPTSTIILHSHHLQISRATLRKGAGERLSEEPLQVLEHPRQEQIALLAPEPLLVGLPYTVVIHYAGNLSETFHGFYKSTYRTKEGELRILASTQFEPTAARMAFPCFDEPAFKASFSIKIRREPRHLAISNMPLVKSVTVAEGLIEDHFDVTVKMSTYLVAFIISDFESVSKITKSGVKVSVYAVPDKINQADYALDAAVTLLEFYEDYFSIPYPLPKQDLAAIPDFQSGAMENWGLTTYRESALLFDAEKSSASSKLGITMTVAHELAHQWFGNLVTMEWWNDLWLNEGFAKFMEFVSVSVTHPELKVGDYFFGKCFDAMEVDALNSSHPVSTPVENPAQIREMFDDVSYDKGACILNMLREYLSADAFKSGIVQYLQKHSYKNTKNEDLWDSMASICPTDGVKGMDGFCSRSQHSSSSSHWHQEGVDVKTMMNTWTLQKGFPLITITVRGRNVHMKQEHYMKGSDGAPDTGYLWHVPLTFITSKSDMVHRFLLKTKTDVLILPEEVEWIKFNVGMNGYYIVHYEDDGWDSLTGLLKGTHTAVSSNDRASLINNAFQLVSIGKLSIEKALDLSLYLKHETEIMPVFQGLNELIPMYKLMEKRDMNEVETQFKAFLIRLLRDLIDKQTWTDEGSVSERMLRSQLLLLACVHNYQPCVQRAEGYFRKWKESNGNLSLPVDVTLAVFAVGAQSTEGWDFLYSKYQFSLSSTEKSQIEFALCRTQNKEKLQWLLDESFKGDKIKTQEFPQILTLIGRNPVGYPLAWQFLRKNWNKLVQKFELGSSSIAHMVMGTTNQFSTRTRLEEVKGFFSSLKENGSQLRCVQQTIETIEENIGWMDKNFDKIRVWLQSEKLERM
Cneo AK release: causes C. neoformans cell lysis. lysis activity, % at 15 µM. 360,000 tested, 0.2% active. adenylate kinase release luminescence, 4 h; normalised: neutral wells 0, clomiphene wells 100;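 active = mean lysis activity across replicates of at least 80%, whatever share of replicates individually reach that level; inactive = mean lysis activity below 80%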
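Assay system: log-phase C. neoformans yeast / Quantity: yeast cell density of 5 × 10^6 cells/mL / Medium: fresh YPD growth medium / Compound: single dose / Timing: static 4 h at 37 °C with compound, 1 h detection / Measured by: adenylate kinase release luminescence / Read-out: lysis from increased AK signal / Benchmarks: Clomiphene as positive lysis control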
PGC1a acetyl inh: modulators of PGC1a acetylation | U2OS PGC1a acetylation, AlphaScreen anti-acetyl-lysine; with virally co-expressed GCN5 acetyltransferase | inhibition, % at 15.6 µM | 350,000 tested, 0.17% active;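 active = every replicate shows inhibition of at least 40%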;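 also: 0% = neutral control wells and 100% = positive control wells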
HIV Env fusion: HIV envelope-mediated fusion inhibition; AID 651610; inhibition, % at 12.3 µM; HeLa-JRFL Env/CEM21 cell fusion, luciferase; 360,000 tested, 1.1% active;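 active = mean replicate inhibition score of at least 50 and every replicate individually at or above 50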;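 also: 0% = plate neutral controls and 100% = maraviroc near 300 nM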
* = called active by the depositor; u = inconclusive; x = no result shown; ! = not active in a repeat; [ ] = dose if it differs, or a comment. This is a sample that favours compounds with a hit; in the whole collection about 3.5% have one here.

SMILES	Ecoli rRNA inh	FGF22 binding	ERAP1 inh	Cneo AK release	PGC1a acetyl inh	HIV Env fusion
CCc1ccc(Nc2ccc(C(N)=O)cc2[N+](=O)[O-])cc1	5.6	43.8*	1.6	x	19.3	6.5
Cc1nn(-c2ccccc2)c(C)c1C(=O)OC/C(O)=C(\C#N)c1nc2ccccc2[nH]1	x	x	x	x	x	-46.0
NC(Cc1ccc(Cl)cc1)c1csc(NC(=O)Nc2ccccc2)n1 (stereo unspecified)	6.8	0.0	-1.0	-0.9	-1.0	60.8*
COc1cc(OC)cc(C(=O)NCC(=O)OCC(=O)N2c3ccccc3NC(=O)C2(C)C)c1	5.7	43.9*	1.2	x	x	16.4
CC(=O)N/C(=C\c1ccccc1)C(=O)OCC(=O)NC(C)C12CC3CC(CC(C3)C1)C2 (stereo unspecified)	x	x	x	x	x	106.3*
O=C(CN1CCCC1)Nc1ccc2c(c1)CCC2	3.3	42.0	-2.0	x	5.4	0.7
COc1ccc(C(CNC(=O)c2cccc(S(=O)(=O)Nc3cccc(C)c3)c2)N2CCOCC2)cc1 (stereo unspecified)	-4.3	41.6	0.2	0.1	-5.9	-6.7
CC(=O)N1CCN(CC(=O)Nc2ccc(C)c(S(=O)(=O)N(C)C)c2)CC1	12.6	43.1*	4.5	x	x	-4.1
O=C1C=C(c2ccccc2Oc2ccccc2)C[C@@H](c2ccc(F)cc2)C1	-2.2	43.4*	0.5	-2.2	7.8	22.1
CC(=O)n1nc(-c2ccccc2)nc1NCc1ccc(N(C)C)cc1	-24.6*	0.4	-0.5	-0.1	-1.6	-14.7
C[C@@H]1CCCCO[C@H](CN(C)C(=O)C2CCCCC2)[C@@H](C)CN([C@@H](C)CO)C(=O)c2cc(NC(=O)Nc3ccc(F)cc3)ccc2O1	0.7	-0.4	2.6	-2.7	0.0	57.4*[16.7 µM]
COc1ccc(OCC2c3cc(OC)c(OC)cc3CCN2C(=O)C(C)C)cc1 (stereo unspecified)	-24.4*	-0.2	-2.8	x	-16.5	-1.2
O=C(C[C@H]1C[C@H]2c3cc(NC(=O)Cc4ccncc4)ccc3O[C@H]2[C@@H](CO)O1)NCc1ccncc1	-0.6	-0.3	-2.4	-11.4	11.0	93.4*[16.7 µM]
CCOC(=O)[C@]12CCC=C1N(Cc1ccc(Cl)cc1Cl)C(=O)[C@H](CC(=O)N1CCOCC1)C2	1.1	0.0	13.1	x	x	7.8
CCNC(=S)NNC(=O)c1csc2ccccc12	x	x	x	-0.8	58.6*	-99.5
CC(C)NC(=O)Nc1ccc2c(c1)C(=O)N([C@H](C)CO)C[C@@H](C)[C@@H](CN(C)Cc1ccccc1)O2	2.9	0.4	1.0	-1.7	-6.0	13.2[16.7 µM]
COCCCN(C(=S)Nc1cc(Cl)cc(Cl)c1)C(C)c1ccncc1 (stereo unspecified)	-48.6	0.0	1.9	x	x	18.9
CN(C)C(=O)CN1c2cccc3cccc(c23)S1(=O)=O	10.9	0.2	0.3	-4.1	8.3	8.1
Cc1ccc(C)c(OCCCCN2CCCCC2)c1	1.8	0.0	0.4	-1.1	-11.3	-16.9
N#C/C(=C\c1ccc(O)cc1)c1nc2ccccc2o1	-35.1*	0.0	1.1	-5.6	-18.2	-42.9
COc1ccc(CCNC(=O)CSc2nc(N)c(C#N)c(-c3cccs3)c2C#N)cc1OC	x	x	x	7.3	5.3	118.6*
O=C(OC(c1ccccc1)c1nccc2ccccc12)c1ccccc1 (stereo unspecified)	3.2	-0.2	1.9	-4.0	x	-159.9
CCOC(=O)CNC(=O)C(CC(C)C)NC(=O)C1CCCCC1 (stereo unspecified)	x	x	x	0.7	-7.3	-23.4
COc1cccc(N=C(N)N=C(N)N)c1	27.6	-0.1	x	0.2	-1.2	2.5
COc1cccc(NC(=O)NCc2cccn2C)c1	x	x	x	1.0	-0.9	x
SMILES	Ecoli rRNA inh	FGF22 binding	ERAP1 inh	Cneo AK release	PGC1a acetyl inh	HIV Env fusion
CCN(CC)c1ccc(/C=C(\C#N)C(N)=O)cc1	-17.6	43.0*	3.5	x	9.5	-26.0
O=C(Nc1ccc(Cl)c(Cl)c1)Nc1nccs1	-25.6*	0.3	x	-1.7	-1.4	-387.0
COc1cc(CN2CCN(Cc3ccc(C(F)(F)F)cc3)CC2)cc(OC)c1OC	3.7	0.0	0.7	-1.3	x	-11.5
CCc1cc(=O)[nH]c(SC/C=C/c2ccccc2)n1	x	x	x	-14.9	6.8	x
O=C(Nc1ccn(Cc2ccccc2F)n1)c1ccc(COc2ccccc2Cl)cc1	x	x	x	-1.6	6.2	59.5*
COC(=O)c1sccc1NC(=O)CSc1cc(Cl)ccc1Cl	x	x	x	0.9	-16.2	x
CCOC(=O)N=Nc1c2ccccc2c2nc3no[nH]c3nc12	-18.0	0.5	4.9	1.5	28.2	76.1*
COc1ccc(CC(N)c2csc(NC(=O)Nc3cccc(C(F)(F)F)c3)n2)cc1 (stereo unspecified)	-61.5	-0.2	-2.8	-0.3	1.2	u
CC(=NNC(=O)c1ccncc1)c1cccc(Br)c1	12.8	-0.6	3.9	0.4	-7.1	-121.7
COc1ccc(C(=O)c2cn[nH]c2-c2cc(Cl)ccc2O)cc1	x	x	x	0.9	2.7	-73.5
N#CC1(Nc2cccc(Cl)c2)CCCC1	12.8	43.0*	-0.3	3.5	4.5	16.5
CNC[C@@H]1Oc2ccc(NS(=O)(=O)c3ccc(Cl)cc3)cc2C(=O)N([C@H](C)CO)C[C@H]1C	4.6	-0.1	0.4	107.7*	0.8	x
Cc1cc(C)cc(N/C(N)=N/c2nc(C)cc(C)n2)c1	-4.0	0.0	-3.4	0.8	1.3	x
CCN(C(=O)C1CCN(c2nc(-c3ccc(OC)cc3)no2)CC1)c1ccc(OC)cc1	-1.3	0.0	3.2	-1.0	-4.9	59.9*
CCN(CC)CCCNC(=S)N1CCN(c2nc(-c3ccccc3)cs2)CC1	-21.8*	0.1	8.6	0.0	-1.2	3.3
O=[N+]([O-])c1ccccc1/C=N/Nc1nc(N2CCCC2)nc(N2CCCC2)n1	-12.4*	-0.2	-6.3	-0.2	-8.6	1.7
CNC(=S)SCCOc1ccccc1	5.6	0.1	1.5	x	x	-6.5
O=S(=O)(NCC1CCCO1)c1ccc(-c2ccc(Cl)cc2)cc1 (stereo unspecified)	-25.4*	0.0	x	x	-2.2	18.6
COc1ccc(NC(=O)N(C)C[C@H]2Oc3ccc(NC(=O)Nc4ccc(C(F)(F)F)cc4)cc3C(=O)N([C@H](C)CO)C[C@H]2C)cc1	5.7	0.7	x	4.2	-18.8	-13.4[16.7 µM]
Nc1cc2c(cc1Br)-c1ccc(F)cc1C2O (stereo unspecified)	2.6	0.4	-3.2	7.3	6.7	x
CN(C)C(=O)COC(=O)/C=C/c1cn(-c2ccccc2)nc1-c1cccs1	-31.8*	-0.3	2.1	x	-32.2	0.3
CC(C)(C)NC(=O)NC(=O)CN1CCCCC1	6.1	43.2*	2.8	x	-29.9	-0.7
CCN(CC)C(=O)C(=O)c1ccn(-c2c(C)csc2C(=O)OC)c1	10.8	43.0*	-4.1	-2.0	x	-20.3

Compound activity as filed in PubChem.
